Experimental data: paper PMC3778312 (British Journal of Cancer, 2013)

Columns and labels:
[1] = tested on: OvCar-3 ovarian cancer xenografts; details: single agent; ref Ihle et al, 2005; Koul et al, 2010; cited from earlier work
[2] = tested on: Patient-derived SCCHN xenografts; details: PX-866 and docetaxel compared with either agent alone; ref Bowles et al, 2011; cited from earlier work
U87 glioma xenografts = details: single agent; ref Ihle et al, 2005; Koul et al, 2010; cited from earlier work
A-549 NSCLC xenografts = details: single agent; ref Ihle et al, 2005; Koul et al, 2010; cited from earlier work
incurable solid tumours = assay: Phase 1 antitumour activity of PX-866 with docetaxel; assay type: in vivo, human
Outline: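 Test compound given orally at 4, 6 or 8 mg daily (fasting) with docetaxel 75 mg m−2 IV every 21 days. In cycle 1, docetaxel was given on day 1 and the test compound started on day 8. Response was assessed about every 6 weeks by RECIST 1.1, with PSA per PCWG allowed in mCRPC. PFS ran from consent to progression or death. Archival tumour was genotyped for PIK3CA/KRAS by shifted termination assay.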

[3] = Phase 1 safety monitoring of PX-866 with docetaxel; assay type: in vivo, human
Outline: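 Open-label dose escalation in cohorts of 6–9 patients at 4, 6 or 8 mg oral daily test compound plus docetaxel 75 mg m−2 IV every 21 days, with dexamethasone premedication. All patients receiving ≥1 dose had vital signs, labs and exams; AEs were graded by NCI CTCAE v4.02. DLTs included related grade ≥3 events, febrile grade 3/4 neutropenia, platelets <25 000 per μl and ANC <500 per μl for >7 days.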

What does the source list for `C=CCN(/C=C1/C(=O)O[C@H](COC)[C@@]2(C)C1=C(O)C(=O)C1=C2[C@H](OC(C)=O)C[C@]2(C)C(=O)CC[C@@H]12)CC=C` [PX-866]?
tumour growth [1]: delays tumour growth; tumour suppression [2]: enhanced tumour suppression; tumour growth (U87 glioma xenografts): delays tumour growth; tumour growth (A-549 NSCLC xenografts): delays tumour growth; evaluable patients remaining on study in excess of 180 days (incurable solid tumours; 11 out of 35): 31%; best response: partial response (PR) (incurable solid tumours; 35 evaluable patients (2 patients)): 6%; best response: disease progression (PD) (incurable solid tumours; 35 evaluable patients (11 patients)): 31%; median PFS, PIK3CA-MUT/KRAS-WT (incurable solid tumours; N=6, range: 49–334, P=0.23 vs WT/WT): 175 days; median PFS, mutational status unknown (incurable solid tumours; N=12, range: 1–569): 77.5 days; median PFS, PIK3CA-WT/KRAS-WT (incurable solid tumours; N=20, range: 1–342): 49 days; PR+SD rate (incurable solid tumours; evaluable patients): 69%; overall median progression-free survival (PFS) (incurable solid tumours; range: 1–569): 73.5 days; patients with tumour shrinkage of ⩾15% (incurable solid tumours; ten patients): 29%; patients requiring PX-866 dose reductions ([3]; 4 out of 43, all in the 8 mg cohort, vomiting and/or diarrhoea): 9%; Treatment-emergent AE: Alopecia ([3]; PX-866 4 mg + docetaxel, N=10): 2 (20) N (%); Treatment-emergent AE: Anaemia ([3]; PX-866 4 mg + docetaxel, N=10): 2 (20) N (%); Treatment-emergent AE: Arthralgia ([3]; PX-866 4 mg + docetaxel, N=10): 0 (0) N (%); Treatment-emergent AE: Asthenia ([3]; PX-866 4 mg + docetaxel, N=10): 1 (10) N (%); Treatment-emergent AE: Bone pain ([3]; PX-866 4 mg + docetaxel, N=10): 0 (0) N (%); Treatment-emergent AE: Cough ([3]; PX-866 4 mg + docetaxel, N=10): 2 (20) N (%); Treatment-emergent AE: Decreased appetite ([3]; PX-866 4 mg + docetaxel, N=10): 1 (10) N (%); Treatment-emergent AE: Dehydration ([3]; PX-866 4 mg + docetaxel, N=10): 3 (30) N (%); Treatment-emergent AE: Diarrhoea ([3]; PX-866 4 mg + docetaxel, N=10): 7 (70) N (%); Treatment-emergent AE: Dizziness ([3]; PX-866 4 mg + docetaxel, N=10): 1 (10) N (%); Treatment-emergent AE: Dysgeusia ([3]; PX-866 4 mg + docetaxel, N=10): 2 (20) N (%); Treatment-emergent AE: Epistaxis ([3]; PX-866 4 mg + docetaxel, N=10): 1 (10) N (%); Treatment-emergent AE: Fatigue ([3]; PX-866 4 mg + docetaxel, N=10): 6 (60) N (%); Treatment-emergent AE: Hypokalemia ([3]; PX-866 4 mg + docetaxel, N=10): 2 (20) N (%); Treatment-emergent AE: Nausea ([3]; PX-866 4 mg + docetaxel, N=10): 5 (50) N (%); Treatment-emergent AE: Neutropenia ([3]; PX-866 4 mg + docetaxel, N=10): 6 (60) N (%); Treatment-emergent AE: Oedema peripheral ([3]; PX-866 4 mg + docetaxel, N=10): 4 (40) N (%); Treatment-emergent AE: Oropharyngeal pain ([3]; PX-866 4 mg + docetaxel, N=10): 1 (10) N (%); Treatment-emergent AE: Pyrexia ([3]; PX-866 4 mg + docetaxel, N=10): 1 (10) N (%); Treatment-emergent AE: Stomatitis ([3]; PX-866 4 mg + docetaxel, N=10): 1 (10) N (%); Treatment-emergent AE: Vomiting ([3]; PX-866 4 mg + docetaxel, N=10): 3 (30) N (%); Treatment-emergent AEs, frequency by severity: Grade 1 ([3]; PX-866 4 mg + docetaxel, N=10): 32 (56) N (%); Treatment-emergent AEs, frequency by severity: Grade 2 ([3]; PX-866 4 mg + docetaxel, N=10): 10 (18) N (%); Treatment-emergent AEs, frequency by severity: Grade 3 ([3]; PX-866 4 mg + docetaxel, N=10): 8 (14) N (%); Treatment-emergent AEs, frequency by severity: Grade 4 ([3]; PX-866 4 mg + docetaxel, N=10): 7 (12) N (%); Treatment-emergent AEs, frequency by severity: Grade 5 ([3]; PX-866 4 mg + docetaxel, N=10): 0 (0) N (%); Treatment-emergent AE: Alopecia ([3]; PX-866 6 mg + docetaxel, N=10): 6 (60) N (%); Treatment-emergent AE: Anaemia ([3]; PX-866 6 mg + docetaxel, N=10): 2 (20) N (%); Treatment-emergent AE: Arthralgia ([3]; PX-866 6 mg + docetaxel, N=10): 2 (20) N (%); Treatment-emergent AE: Asthenia ([3]; PX-866 6 mg + docetaxel, N=10): 4 (40) N (%); Treatment-emergent AE: Bone pain ([3]; PX-866 6 mg + docetaxel, N=10): 4 (40) N (%); Treatment-emergent AE: Constipation ([3]; PX-866 6 mg + docetaxel, N=10): 3 (30) N (%); Treatment-emergent AE: Cough ([3]; PX-866 6 mg + docetaxel, N=10): 5 (50) N (%); Treatment-emergent AE: Decreased appetite ([3]; PX-866 6 mg + docetaxel, N=10): 4 (40) N (%); Treatment-emergent AE: Dehydration ([3]; PX-866 6 mg + docetaxel, N=10): 1 (10) N (%); Treatment-emergent AE: Diarrhoea ([3]; PX-866 6 mg + docetaxel, N=10): 8 (80) N (%); Treatment-emergent AE: Dizziness ([3]; PX-866 6 mg + docetaxel, N=10): 2 (20) N (%); Treatment-emergent AE: Dysgeusia ([3]; PX-866 6 mg + docetaxel, N=10): 3 (30) N (%); Treatment-emergent AE: Epistaxis ([3]; PX-866 6 mg + docetaxel, N=10): 2 (20) N (%); Treatment-emergent AE: Fatigue ([3]; PX-866 6 mg + docetaxel, N=10): 7 (70) N (%); Treatment-emergent AE: Hypokalemia ([3]; PX-866 6 mg + docetaxel, N=10): 1 (10) N (%); Treatment-emergent AE: Nausea ([3]; PX-866 6 mg + docetaxel, N=10): 4 (40) N (%); Treatment-emergent AE: Neutropenia ([3]; PX-866 6 mg + docetaxel, N=10): 5 (50) N (%); Treatment-emergent AE: Oedema peripheral ([3]; PX-866 6 mg + docetaxel, N=10): 6 (60) N (%); Treatment-emergent AE: Oropharyngeal pain ([3]; PX-866 6 mg + docetaxel, N=10): 1 (10) N (%); Treatment-emergent AE: Pyrexia ([3]; PX-866 6 mg + docetaxel, N=10): 4 (40) N (%); Treatment-emergent AE: Stomatitis ([3]; PX-866 6 mg + docetaxel, N=10): 4 (40) N (%); Treatment-emergent AE: Vomiting ([3]; PX-866 6 mg + docetaxel, N=10): 5 (50) N (%); Treatment-emergent AEs, frequency by severity: Grade 1 ([3]; PX-866 6 mg + docetaxel, N=10): 36 (49) N (%); Treatment-emergent AEs, frequency by severity: Grade 2 ([3]; PX-866 6 mg + docetaxel, N=10): 30 (41) N (%); Treatment-emergent AEs, frequency by severity: Grade 3 ([3]; PX-866 6 mg + docetaxel, N=10): 5 (7) N (%); Treatment-emergent AEs, frequency by severity: Grade 4 ([3]; PX-866 6 mg + docetaxel, N=10): 3 (4) N (%); Treatment-emergent AEs, frequency by severity: Grade 5 ([3]; PX-866 6 mg + docetaxel, N=10): 0 (0) N (%); Treatment-emergent AE: Alopecia ([3]; PX-866 8 mg + docetaxel, N=23): 4 (17) N (%); Treatment-emergent AE: Anaemia ([3]; PX-866 8 mg + docetaxel, N=23): 9 (39) N (%); Treatment-emergent AE: Arthralgia ([3]; PX-866 8 mg + docetaxel, N=23): 5 (22) N (%)
